Activity calls are given as the source filed them. No cut-off for these calls is given here.
Columns and labels:
[1] = tested on: Mus musculus; assay: Anticonvulsant activity in CF1 albino mouse assessed as inhibition of subcutaneous pentylenetetrazole-induced seizures at 300 mg/kg, ip after 0.5 hrs; format: functional, organism-based; set-up: dose 300 mg/kg
Summary of the method: (§1)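 Adult male CF no. 1 albino mice (18-25 g) dosed ip with compound suspended in 0.5% methylcellulose (0.01 mL/g). Convulsant: pentylenetetrazol dissolved in 0.9% saline as a 0.85% solution for mice, given subcutaneously.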

[2] = tested on: Mus musculus; assay: Neurotoxicity in CF1 albino mouse assessed as motor impairment at 300 mg/kg, ip after 4 hrs; format: toxicity, organism-based; set-up: dose 300 mg/kg, route intraperitoneal; conditions: in vivo
[3] = tested on: Mus musculus; assay: Neurotoxicity in CF1 albino mouse assessed as motor impairment at 300 mg/kg, ip after 0.5 hrs; format: toxicity, organism-based; set-up: dose 300 mg/kg, route intraperitoneal; conditions: in vivo
[4] = tested on: Mus musculus; assay: Neurotoxicity in CF1 albino mouse assessed as motor impairment at 100 mg/kg, ip after 0.5 hrs; format: toxicity, organism-based; set-up: dose 100 mg/kg, route intraperitoneal; conditions: in vivo
[5] = tested on: Mus musculus; assay: Anticonvulsant activity in CF1 albino mouse assessed as inhibition of maximal electroshock-induced seizures at 30 mg/kg, ip after 0.5 hrs; format: functional, organism-based; set-up: dose 30 mg/kg
Summary of the method: (§2)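 Test compounds suspended in 0.5% methylcellulose and given ip to adult male CF no. 1 albino mice (18-25 g) at 0.01 mL/g body weight before maximal electroshock challenge.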

[6] = tested on: Mus musculus; assay: Teratogenic effect in SWV mouse assessed as dead fetuses at 91 mg/kg, ip administered on morning of day 8 of gestation; format: toxicity, organism-based; set-up: dose 91 mg/kg, route intraperitoneal; conditions: in vivo
[7] = tested on: Mus musculus; assay: Anticonvulsant activity in CF1 albino mouse assessed as inhibition of subcutaneous pentylenetetrazole-induced seizures at 30 mg/kg, ip after 0.5 hrs; format: functional, organism-based; set-up: dose 30 mg/kg; summary of the method: as §1
[8] = tested on: Mus musculus; assay: Teratogenic effect in SWV mouse assessed as live fetuses at 452 mg/kg, ip administered on morning of day 8 of gestation; format: toxicity, organism-based; set-up: dose 452 mg/kg, route intraperitoneal; conditions: in vivo
[9] = tested on: Mus musculus; assay: Anticonvulsant activity in CF1 albino mouse assessed as inhibition of subcutaneous pentylenetetrazole-induced seizures at 30 mg/kg, ip after 4 hrs; format: functional, organism-based; set-up: dose 30 mg/kg; summary of the method: as §1
[10] = tested on: Mus musculus; assay: Teratogenic effect in SWV mouse assessed as dead fetuses at 301 mg/kg, ip administered on morning of day 8 of gestation; format: toxicity, organism-based; set-up: dose 301 mg/kg, route intraperitoneal; conditions: in vivo
[11] = tested on: Mus musculus; assay: Teratogenic effect in SWV mouse assessed as live fetuses at 91 mg/kg, ip administered on morning of day 8 of gestation; format: toxicity, organism-based; set-up: dose 91 mg/kg, route intraperitoneal; conditions: in vivo
[12] = tested on: Mus musculus; assay: Anticonvulsant activity in CF1 albino mouse assessed as inhibition of maximal electroshock-induced seizures at 300 mg/kg, ip after 0.5 hrs; format: functional, organism-based; set-up: dose 300 mg/kg; summary of the method: as §2
[13] = tested on: Mus musculus; assay: Anticonvulsant activity in CF1 albino mouse assessed as inhibition of subcutaneous pentylenetetrazole-induced seizures at 100 mg/kg, ip after 4 hrs; format: functional, organism-based; set-up: dose 100 mg/kg; summary of the method: as §1
[14] = tested on: Mus musculus; assay: Neurotoxicity in CF1 albino mouse assessed as motor impairment at 30 mg/kg, ip after 4 hrs; format: toxicity, organism-based; set-up: dose 30 mg/kg, route intraperitoneal; conditions: in vivo
[15] = tested on: Mus musculus; assay: Anticonvulsant activity in CF1 albino mouse assessed as inhibition of maximal electroshock-induced seizures at 100 mg/kg, ip after 4 hrs; format: functional, organism-based; set-up: dose 100 mg/kg; summary of the method: as §2
[16] = tested on: Mus musculus; assay: Teratogenic effect in SWV mouse assessed as resorptions at 452 mg/kg, ip administered on morning of day 8 of gestation; format: toxicity, organism-based; set-up: dose 452 mg/kg, route intraperitoneal; conditions: in vivo
[17] = tested on: Mus musculus; assay: Neurotoxicity in CF1 albino mouse assessed as motor impairment at 100 mg/kg, ip after 4 hrs; format: toxicity, organism-based; set-up: dose 100 mg/kg, route intraperitoneal; conditions: in vivo
[18] = tested on: Mus musculus; assay: Teratogenic effect in SWV mouse assessed as resorptions at 91 mg/kg, ip administered on morning of day 8 of gestation; format: toxicity, organism-based; set-up: dose 91 mg/kg, route intraperitoneal; conditions: in vivo
[19] = tested on: Mus musculus; assay: Teratogenic effect in SWV mouse assessed as resorptions at 181 mg/kg, ip administered on morning of day 8 of gestation; format: toxicity, organism-based; set-up: dose 181 mg/kg, route intraperitoneal; conditions: in vivo
[20] = tested on: Mus musculus; assay: Anticonvulsant activity in CF1 albino mouse assessed as inhibition of maximal electroshock-induced seizures at 30 mg/kg, ip after 4 hrs; format: functional, organism-based; set-up: dose 30 mg/kg; summary of the method: as §2
[21] = tested on: Mus musculus; assay: Teratogenic effect in SWV mouse assessed as resorptions at 301 mg/kg, ip administered on morning of day 8 of gestation; format: toxicity, organism-based; set-up: dose 301 mg/kg, route intraperitoneal; conditions: in vivo
[22] = tested on: Mus musculus; assay: Anticonvulsant activity in CF1 albino mouse assessed as inhibition of maximal electroshock-induced seizures at 100 mg/kg, ip after 0.5 hrs; format: functional, organism-based; set-up: dose 100 mg/kg; summary of the method: as §2
[23] = tested on: Mus musculus; assay: Neurotoxicity in CF1 albino mouse assessed as motor impairment at 30 mg/kg, ip after 0.5 hrs; format: toxicity, organism-based; set-up: dose 30 mg/kg, route intraperitoneal; conditions: in vivo
[24] = tested on: Mus musculus; assay: Teratogenic effect in SWV mouse assessed as dead fetuses at 452 mg/kg, ip administered on morning of day 8 of gestation; format: toxicity, organism-based; set-up: dose 452 mg/kg, route intraperitoneal; conditions: in vivo
[25] = tested on: Mus musculus; assay: Teratogenic effect in SWV mouse assessed as fetuses with neural tube deffects at 301 mg/kg, ip administered on morning of day 8 of gestation; format: toxicity, organism-based; set-up: dose 301 mg/kg, route intraperitoneal; conditions: in vivo
[26] = tested on: Mus musculus; assay: Teratogenic effect in SWV mouse assessed as live fetuses at 301 mg/kg, ip administered on morning of day 8 of gestation; format: toxicity, organism-based; set-up: dose 301 mg/kg, route intraperitoneal; conditions: in vivo
Summary of the method: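 Two-month-old nulligravid SWV females were mated overnight and checked for vaginal plugs the next morning; gestation onset was set at 10 p.m. the previous night. On gestation day 8.5, each dam received a single ip injection (0.55-2.7 mmol/kg range) or vehicle (25% aqueous Cremophor EL) at 10 μL/g body weight. Litters were scored for implants, resorptions, live and dead fetuses, and fetuses with neural tube defects.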

[27] = tested on: Mus musculus; assay: Anticonvulsant activity in CF1 albino mouse assessed as inhibition of subcutaneous pentylenetetrazole-induced seizures at 300 mg/kg, ip after 4 hrs; format: functional, organism-based; set-up: dose 300 mg/kg; summary of the method: as §1
[28] = tested on: Mus musculus; assay: Anticonvulsant activity in CF1 albino mouse assessed as inhibition of subcutaneous pentylenetetrazole-induced seizures at 100 mg/kg, ip after 0.5 hrs; format: functional, organism-based; set-up: dose 100 mg/kg; summary of the method: as §1
[29] = tested on: Mus musculus; assay: Anticonvulsant activity in CF1 albino mouse assessed as inhibition of maximal electroshock-induced seizures at 300 mg/kg, ip after 4 hrs; format: functional, organism-based; set-up: dose 300 mg/kg; summary of the method: as §2

In the case of `CCCC(CCC)C(=O)O` [VALPROIC ACID], the Activity [1] is reported as “Active”, the Activity [2] is reported as “Non-toxic” and the Activity [3] is reported as “Toxic”. For the same compound, the Activity [4] was “Non-toxic”, the Activity [5] was “inactive” and the Activity [6] was 0.7%. The Activity [7] was “inactive”, the Activity [8] was 88.1% and the Activity [9] was “inactive”. For the same compound, the Activity [10] was 2.6%, the Activity [11] was 93.6% and the Activity [12] was “Active”. For the same compound, the Activity [13] was “inactive”, the Activity [14] was “Non-toxic” and the Activity [15] was “inactive”. The Activity [16] was 11.3%, the Activity [17] was “Non-toxic” and the Activity [18] was 5.7%. The Activity [19] was 7.7%, the Activity [20] was “inactive” and the Activity [21] was 11%. For the same compound, the Activity [22] was “inactive”, the Activity [23] was “Non-toxic” and the Activity [24] was 0.6%. The Activity [25] was 1.5%, the Activity [26] was 86.4% and the Activity [27] was “inactive”. For the same compound, the Activity [28] was “inactive” and the Activity [29] was “inactive”.

From ChEMBL document CHEMBL1155468, “Syntheses and evaluation of anticonvulsant profile and teratogenicity of novel amide derivatives of branched aliphatic carboxylic acids with 4-aminobenzensulfonamide” (J Med Chem, 2010)
